How the values were obtained:
Rattus norvegicus [1] = assay: Antithrombotic activity in Wistar rat assessed as wet thrombus weight at 0.5 umol/kg, iv; format: functional
Procedure, shortened: (§1)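 Male Wistar rats (250–300 g) under ip pentobarbital sodium (80.0 mg/kg). Arteriovenous shunt: polyethylene tube holding a weighed 6 cm thread, filled with heparin sodium (50 IU/ml in NS), joins left jugular vein to right carotid artery. Heparin, then compound in NS (kept on ice), injected through the tube; blood flows 15 min. Thread weighed wet, then dry after 2 weeks in a desiccator.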

Rattus norvegicus [2] = assay: Antithrombotic activity in Wistar rat assessed as dry thrombus weight at 0.5 umol/kg, iv; format: functional; procedure, shortened: as §1
[3] = HPLC retention, log K of the compound
Rattus norvegicus [4] = assay: Antithrombotic activity in Wistar rat assessed as dry thrombus weight at 0.5 umol/kg, po; format: functional
Procedure, shortened: (§2)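 Compound in NS given orally to male Wistar rats (250–300 g), which were then anesthetized with ip pentobarbital sodium (80.0 mg/kg). Thirty min later the carotid artery and jugular vein were exposed. Blood ran 15 min through a polyethylene-tube shunt holding a thread. Wet thrombus weighed, then dry weight recorded after 2 weeks in a desiccator.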

Rattus norvegicus [5] = assay: Antithrombotic activity in Wistar rat assessed as wet thrombus weight at 0.5 umol/kg, po; format: functional; procedure, shortened: as §2
Rattus norvegicus [6] = assay: Antithrombotic activity in Wistar rat assessed as wet thrombus weight at […], iv; format: functional
Rattus norvegicus [7] = assay: Antithrombotic activity in Wistar rat assessed as dry thrombus weight at […], iv; format: functional
Rattus norvegicus [8] = assay: Antithrombotic activity in Wistar rat assessed as wet thrombus weight at 5 nmol/kg, iv; format: functional; procedure, shortened: as §1
Rattus norvegicus [9] = assay: Antithrombotic activity in Wistar rat assessed as wet thrombus weight at 0.5 nmol/kg, iv; format: functional; procedure, shortened: as §1
Rattus norvegicus [10] = assay: Antithrombotic activity in Wistar rat assessed as dry thrombus weight at 5 nmol/kg, iv; format: functional; procedure, shortened: as §1
Rattus norvegicus [11] = assay: Antithrombotic activity in Wistar rat assessed as dry thrombus weight at 0.5 nmol/kg, iv; format: functional; procedure, shortened: as §1
Plasma [12] = assay: Inhibition of PAF-induced platelet aggregation in pig platelet rich plasma; format: functional, cell-free; details: Sus scrofa
Procedure, shortened: (§3)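 Pig blood anticoagulated with 0.38% sodium citrate (final). PRP taken at 100 g for 10 min, PPP at 1,500 g for 10 min, platelets adjusted to 2 × 10⁸/ml with autologous PPP. Compound in NS (1–0.01 μmol/L final) added to 0.5 ml PRP. Aggregation induced with PAF (10^-7 mol/L final) or ADP (10^-5 mol/L final), followed turbidimetrically at 37 °C for 5 min. Peak height (Am%) compared with NS control; IC50 derived.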

Plasma [13] = assay: Inhibition of ADP-induced platelet aggregation in pig platelet rich plasma; format: functional, cell-free; details: Sus scrofa; procedure, shortened: as §3

| SMILES | Activity (Rattus norvegicus [1]) [mg] | Activity (Rattus norvegicus [2]) [mg] | log K [3] | further results |
| --- | --- | --- | --- | --- |
| CSCC[C@@H]1NC(=O)[C@@H]2Cc3c([nH]c4ccccc34)CN2C1=O | 10.41 | 3.28 | 0.97 |  |
| C[C@@H]1NC(=O)[C@@H]2Cc3c([nH]c4ccccc34)CN2C1=O | 12.05 | 3.83 | 0.47 |  |
| O=C(O)C[C@@H]1NC(=O)[C@@H]2Cc3c([nH]c4ccccc34)CN2C1=O | 12.26 | 3.89 | 0.15 | Activity (Rattus norvegicus [4]): 3.94 mg; Activity (Rattus norvegicus [5]): 12.42 mg |
| O=C1NCC(=O)N2Cc3[nH]c4ccccc4c3C[C@@H]12 | 10.68 | 3.39 | 0.19 | Activity (Rattus norvegicus [4]): 3.67 mg; Activity (Rattus norvegicus [5]): 11.57 mg |
| NC(=O)CC[C@@H]1NC(=O)[C@@H]2Cc3c([nH]c4ccccc34)CN2C1=O | 11.1 | 3.52 | 0.28 |  |
| O=C1N[C@@H](CO)C(=O)N2Cc3[nH]c4ccccc4c3C[C@@H]12 | 9.44 | 2.98 | -0.16 |  |
| CC(=O)Oc1ccccc1C(=O)O [ASPIRIN] |  |  |  | Activity (Rattus norvegicus [6]): 7.56 mg; Activity (Rattus norvegicus [7]): 2.4 mg |
| NC(=O)C[C@@H]1NC(=O)[C@@H]2Cc3c([nH]c4ccccc34)CN2C1=O | 9.54 | 3.03 | 0.21 |  |
| N=C(N)NCCC[C@@H]1NC(=O)[C@@H]2Cc3c([nH]c4ccccc34)CN2C1=O | 8.62 | 1.22 | -0.58 | Activity (Rattus norvegicus [8]): 14.52 mg; Activity (Rattus norvegicus [9]): 15.71 mg; Activity (Rattus norvegicus [10]): 2.27 mg; Activity (Rattus norvegicus [11]): 2.45 mg |
| O=C1N[C@@H](Cc2ccccc2)C(=O)N2Cc3[nH]c4ccccc4c3C[C@@H]12 | 8.58 | 1.33 | 1.05 | Activity (Rattus norvegicus [8]): 13.3 mg; Activity (Rattus norvegicus [9]): 15.3 mg; Activity (Rattus norvegicus [10]): 2.08 mg; Activity (Rattus norvegicus [11]): 2.39 mg |
| CC(O)[C@@H]1NC(=O)[C@@H]2Cc3c([nH]c4ccccc34)CN2C1=O (stereo partly drawn) | 11.49 | 3.65 | -0.14 |  |
| CC(C)[C@@H]1NC(=O)[C@@H]2Cc3c([nH]c4ccccc34)CN2C1=O | 8.19 | 1.2 | 0.97 | Activity (Rattus norvegicus [8]): 14.79 mg; IC50 (Plasma [12]): 0.294 µM; Activity (Rattus norvegicus [9]): 16.88 mg; Activity (Rattus norvegicus [10]): 2.31 mg; Activity (Rattus norvegicus [11]): 2.64 mg; IC50 (Plasma [13]): 0.112 µM |
| O=C1N[C@@H](Cc2ccc(O)cc2)C(=O)N2Cc3[nH]c4ccccc4c3C[C@@H]12 | 10.49 | 3.3 | 0.01 |  |
| CC(C)C[C@@H]1NC(=O)[C@@H]2Cc3c([nH]c4ccccc34)CN2C1=O | 10.4 | 3.3 | 1.32 |  |
| O=C(O)CC[C@@H]1NC(=O)[C@@H]2Cc3c([nH]c4ccccc34)CN2C1=O | 10.42 | 3.31 | 0.21 |  |
| CCC(C)[C@@H]1NC(=O)[C@@H]2Cc3c([nH]c4ccccc34)CN2C1=O (stereo partly drawn) | 12.45 | 3.95 | 1.26 |  |
| NCCCC[C@@H]1NC(=O)[C@@H]2Cc3c([nH]c4ccccc34)CN2C1=O | 12.78 | 4.06 | -0.26 | Activity (Rattus norvegicus [4]): 3.73 mg; Activity (Rattus norvegicus [5]): 11.75 mg |
| O=C1NC(CS)C(=O)N2Cc3[nH]c4ccccc4c3C[C@@H]12 (single isomer, unassigned) | 9.06 | 2.88 | 0.71 |  |

— ChEMBL document CHEMBL1143743, “A new class of anti-thrombosis hexahydropyrazino-[1',2':1,6]pyrido-[3,4-b]-indole-1,4-dions: design, synthesis, logK determination, and QSAR analysis” (Bioorg Med Chem, 2007)
